Consider three compounds from article PMC11808297 (RSC Advances, 2025).

One data set addresses T1, APN from porcine kidney (Sus scrofa, UniProt P15145).
T1 sequence (P15145 1-963): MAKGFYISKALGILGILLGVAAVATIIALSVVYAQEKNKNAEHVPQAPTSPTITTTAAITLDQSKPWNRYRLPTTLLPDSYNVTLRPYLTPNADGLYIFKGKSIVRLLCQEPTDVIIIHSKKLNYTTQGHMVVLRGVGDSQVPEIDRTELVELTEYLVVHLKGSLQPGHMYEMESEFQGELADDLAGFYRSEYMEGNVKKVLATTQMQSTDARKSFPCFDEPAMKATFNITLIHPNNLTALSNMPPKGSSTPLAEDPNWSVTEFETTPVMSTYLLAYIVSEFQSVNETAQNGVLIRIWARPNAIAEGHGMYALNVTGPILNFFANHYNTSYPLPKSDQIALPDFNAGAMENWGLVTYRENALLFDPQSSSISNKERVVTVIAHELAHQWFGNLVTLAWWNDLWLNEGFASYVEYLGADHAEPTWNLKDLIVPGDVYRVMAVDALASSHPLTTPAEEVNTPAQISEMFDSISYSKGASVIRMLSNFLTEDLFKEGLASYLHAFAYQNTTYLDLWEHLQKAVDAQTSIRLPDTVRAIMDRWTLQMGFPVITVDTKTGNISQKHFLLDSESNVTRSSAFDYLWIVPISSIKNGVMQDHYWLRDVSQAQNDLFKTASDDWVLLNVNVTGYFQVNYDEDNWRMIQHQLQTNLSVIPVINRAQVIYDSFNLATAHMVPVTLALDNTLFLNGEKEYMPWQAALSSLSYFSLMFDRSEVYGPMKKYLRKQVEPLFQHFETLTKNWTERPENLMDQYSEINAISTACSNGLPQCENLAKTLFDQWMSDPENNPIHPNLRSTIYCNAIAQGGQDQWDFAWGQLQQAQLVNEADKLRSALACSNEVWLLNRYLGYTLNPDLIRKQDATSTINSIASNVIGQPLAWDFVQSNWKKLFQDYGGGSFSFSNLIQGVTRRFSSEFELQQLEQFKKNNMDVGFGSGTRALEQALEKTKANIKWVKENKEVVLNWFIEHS
The data set is described as follows: APN inhibition assay. In kind it is biochemical.

The test system of a further data set is MDA-MB-231. The data set is described as follows: Anti-proliferation assay. In kind it is cell-based. The note with it: Homo sapiens, MDA-MB-231, 48 h, read-out: IC50 against proliferation, MDA-MB-231. The essentials: (§1)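 Cells thawed, grown in RPMI 1640 + 10% FBS at 37 °C, 5% CO2; used in log phase. Seeded 10 000–12000 cells/well, after 4 h test compound added at working concentrations 0.16/0.8/4/20/100 μmol L−1 in complete medium. MTT (5 mg mL−1) added for 4 h, formazan dissolved in DMSO, absorbance at 570 nm.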

The subject of the next data set is HEL. The data set is described as follows: Anti-proliferation assay. In kind it is cell-based. Conditions: Homo sapiens, 48 h, read-out: IC50 against proliferation, HEL. The essentials: as §1
For a further data set, the system named is K562. The data set is described as follows: Anti-proliferation assay. In kind it is cell-based. Conditions: Homo sapiens, K562, 48 h, read-out: IC50 against proliferation, K562. The essentials:
as §1

A further data set relates to HuH7. As to the kind of experiment: Anti-proliferation assay. In kind it is cell-based. Conditions: Homo sapiens, Huh-7, 48 h, read-out: IC50 against proliferation, HuH7. Summed up:
as §1

The next data set concerns PLC/PRF/5. The data set is described as follows: Anti-proliferation assay. In kind it is cell-based. Conditions: Homo sapiens, PLC-PRF-5, 48 h, read-out: IC50 against proliferation, PLC/PRF/5. The essentials: as §1
A further data set has as its system HEPG2. As to the kind of experiment: Anti-proliferation assay. The note with it: Homo sapiens, HepG2, 48 h, read-out: IC50 against proliferation, HEPG2. In kind it is cell-based. The essentials: as §1
Data set [1] deals with human umbilical vein endothelial cells (HUVECs). The data set is described as follows: HUVEC tubular structure formation assay. In kind it is cell-based. The note with it: 5 μM, 4 h on Matrigel.
The subject of a further data set is rat thoracic aorta ring. The data set is described as follows: Rat aortic ring assay. Conditions: 5 μM, 9 days. Summed up:
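Thoracic aortas from 8–10 week-old male SD rats, cleaned of fibroadipose tissue, cut into 1 mm rings, embedded between Matrigel layers. Test compound in M199 added; cultured at 37 °C, 5% CO2 for 9 days with medium plus compound renewed every three days. Micro-vessels imaged by inverted microscope at 100×.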

Data set [2] in a line: Stability in simulated gastric fluid. The note with it: 2 μM, 37 °C, pH 1.20, up to 24 h. In kind it is in vitro ADME. Summed up: (§2)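 Test compound at 2 μM final in simulated gastric fluid (NaCl, pepsin, HCl; pH 1.20) or simulated intestinal fluid (KH2PO4, pancreatin; pH 6.8), shaken at 37 °C, 600 rpm. At 0, 1, 2, 6, 24 h quenched with cold acetonitrile containing tolbutamide/labetalol IS, centrifuged 4 °C; remaining compound by LC/MS/MS peak area ratio analyte/IS, C18 column.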

Data set [3] in a line: Stability in simulated intestinal fluid. In kind it is in vitro ADME. The note with it: 2 μM, 37 °C, pH 6.8, up to 24 h. The essentials:
as §2

Data set [4] is described as follows: Metabolic stability in mouse liver microsomes. In kind it is in vitro ADME. Conditions: for CLint(liver): NADPH; for Remaining (NCF = 60 min): no co-factor. Summed up:
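CD-1 mouse liver microsomes in 100 mM potassium phosphate buffer, preincubated 10 min at 37 °C with NADPH (1 mM final) or without co-factor. Test compound spiked to 1 μM final; testosterone positive control. Sampled at 5, 15, 30, 45, 60 min, quenched in cold acetonitrile with tolbutamide/labetalol IS, LC-MS/MS. T1/2 and CLint from first-order kinetics.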
On the technique in general: Liver microsomes are a subcellular fraction often used to study metabolism.

Data set [5] can be described thus: In vivo PK study in Sprague Dawley rats. The note with it: male, rat, plasma. Summed up:
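Male SD rats, 180–220 g, acclimatised one week, fasted 12 h. Single dose i.v. infusion (jugular vein cannula sampling) or oral; blood taken predose and to 24 h (i.v. from 0.083 h, oral from 0.25 h). Plasma by centrifugation, stored −20 °C, LC-MS/MS quantitation.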

The mark [6] stands for this setting: mouse liver microsomes, 1 μM, 60 min.

Where only a bound is given, the exact number is not on record here.

Turning to `CC(C)C[C@H](NC(=O)NCc1cn(-c2ccccc2C(=O)OCn2cc(F)c(=O)[nH]c2=O)nn1)C(=O)NO` [Compound 3, (5-fluoro-2,4-dioxo-3,4-dihydropyrimidin-1(2H)-yl)methyl (S)-2-(4-((3-(1-(hydroxyamino)-4-methyl-1-oxopentan-2-yl)ureido)methyl)-1H-1,2,3-triazol-1-yl)benzoate], the IC50 against APN from porcine kidney is 0.5 ± 0.29 µM; with MDA-MB-231, over 100 µM; with HEL, 47.2 ± 19.3 µM; in the data set with K562 it was 25.6 ± 12.3 µM; with HuH7, over 100 µM; with PLC/PRF/5, over 100 µM. Besides, the IC50 with HEPG2 is over 100 µM. Moreover, the “APN inhibitory activity, fold more potent than bestatin” value on APN from porcine kidney (vs positive control bestatin) is given as “over 8 fold”. In addition, in [1], the “Effect on HUVEC capillary tube formation” value is “could inhibit the capillary tube formation”. In the data set on rat thoracic aorta ring, the “Effect on micro-vessel growth of rat aortic ring” value is reported as “could prevent the micro-vessel growth”. The “Stability in simulated gastric fluid” value in data set [2] was “very stable”. Further, the “Stability in simulated intestinal fluid” value in data set [3] is recorded as “slowly cleaved”. The half-life at 1 μM in data set [4] (CD-1, mouse, liver microsomes) is 94.9 min. The same compound showed a microsomal CLint at 1 μM in data set [4] (CD-1, mouse, liver microsomes) of 14.6 µL/min/mg. Moreover, the “CLint(liver)” value in data set [4] (mouse liver microsomes, 1 μM) turned out to be 57.8 mL/min/kg. Further, in data set [4] (setting [6]), the “Remaining (NCF = 60 min)” value is recorded as 80.1%. The “Remaining (T = 60 min)” value in [4] (mouse liver microsomes, 1 μM, with NADPH, 60 min) turned out to be 69.4%. Also, the Tmax in data set [5] (iv, 10 mg/kg) came to 5 min; in [5] (po, 50 mg/kg), 25 ± 8.64 min. Besides, the clearance in [5] (iv, 10 mg/kg) was 12.3 mL/min/kg. Besides, the half-life in data set [5] (iv, 10 mg/kg) is 52 ± 23.2 min; in data set [5] (po, 50 mg/kg), 266 ± 246 min. Moreover, the AUC(0-inf) in data set [5] (po, 50 mg/kg) was 510 ± 99.3 ng·h/mL. In data set [5] (po, 50 mg/kg), this compound displayed an AUC(0-t) of 484 ± 119 ng·h/mL. This compound yielded a Cmax in data set [5] (po, 50 mg/kg) of 337 ± 158 ng/mL.
On to `CC(C)C[C@H](NC(=O)[C@@H](O)[C@H](N)Cc1ccccc1)C(=O)O` [Bestatin, reference compound], for which the IC50 with MDA-MB-231, in the data set with HEL, with K562, in the data set on HuH7, with PLC/PRF/5 and in the data set on HEPG2 was over 100 µM throughout.
`C[C@]12CC[C@H]3[C@@H](CCC4=CC(=O)CC[C@@]43C)[C@@H]1CC[C@@H]2O` [Testosterone, reference compound]: the “CLint(liver)” value in data set [4] (mouse liver microsomes, 1 μM) came out at 998.5 mL/min/kg. Moreover, the “Remaining (NCF = 60 min)” value in data set [4] (setting [6]) is 91.0%.

In general, half-life refers to how long it takes for the measured level to halve. Low readings indicate fast loss, high ones slow loss. In general, microsomal CLint refers to the capacity of the preparation to metabolise the compound, expressed as a volume cleared per time. In general, Tmax refers to the time from dosing to the highest level. The term clearance denotes the volume of plasma or blood freed of the substance per unit of time. Read a high clearance as a high capacity for elimination. A word on the AUC(0-inf): it is total exposure, with the tail of the curve extrapolated. Lower therefore signals less exposure. Broadly, the AUC(0-t) is the area under the concentration-time curve up to a stated or last time point. A low value points to low exposure. Usually Cmax stands for the highest concentration seen after dosing.
